According to ChEMBL document CHEMBL1128402, “Irreversible inhibitors of nicotinic acetylcholine receptors: isolation and structural characterization of the biologically active solvolysis products of bipinnatin-A and bipinnatin-C” (J Med Chem, 1995):

Experiments:
[1] = Rate of acetate production by the compound was determined; assay type: ADME
How it was run: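 Toxin at 100 μM in 25 mM sodium phosphate, pH 7.4, 1% DMSO, at 22–24 °C for up to 8 h. Acetic acid was then measured with a coupled enzyme assay (NAD to NADH, A340 every 5 s for 5 min, initial rate by linear regression, calibrated with 25–200 μM acetate standards). Percent of maximum fit to a single-exponential growth function; mean ± SEM of 3–9 experiments.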

[2] = Rate constant of solvolysis for the compound was determined; assay type: ADME
How it was run: (§1)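 Toxin at 100 μM (diluted from 10 mM DMSO stock) in 25 mM sodium phosphate, pH 7.4, 1% DMSO, at 22–24 °C for various times. Fit by nonlinear regression to a single-exponential decay; mean ± SEM of 3–9 independent experiments.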

[3] = Half-life was determined; assay type: ADME; how it was run: as §1
[4] = Amount of acetic acid produced by the compound; assay type: ADME
[5] = Apparent first-order rate of solvolysis for the bipinnatin-A(A4) was determined; assay type: ADME
[6] = Half-life of the bipinnatin-A(A4) was determined; assay type: ADME
[7] = tested on: BC3H-1; assay: Irreversible inhibition of [1251]alpha-bungarotoxin binding to Nicotinic acetylcholine receptor (neuronal and muscle) by bipinnatin-A on intact BC3H-1 cell lines; assay type: cell-based; conditions: dose or concentration not given here
How it was run: (§2)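 Each toxin was preincubated 0–8 h in pH 7.4 phosphate buffer, then its HPLC-isolated peak was dissolved in Hepes/KCl assay buffer pH 7.4 with 1% DMSO. BC3H-1 cells were equilibrated 20 min at 22–24 °C, given the toxin for 1 h, washed, then given saturating [125I]-α-bungarotoxin (15–20 nM) for 1 h. Bound label was gamma-counted, nonspecific binding defined with 100 nM α-bungarotoxin, run in triplicate.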

[8] = tested on: BC3H-1; assay: Irreversible inhibition of [1251]alpha-bungarotoxin binding to Nicotinic acetylcholine receptor (neuronal and muscle) by bipinnatin-A(A4) on intact BC3H-1 cell lines; assay type: cell-based; conditions: dose or concentration not given here; how it was run: as §2
[9] = tested on: BC3H-1; assay: Irreversible inhibition rate of [1251]alpha-bungarotoxin binding to Nicotinic acetylcholine receptor (neuronal and muscle) by bipinnatin-A on intact BC3H-1 cell lines; assay type: cell-based
How it was run: (§3)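 Toxin diluted to 100 µM in assay buffer with 1% DMSO was added straight onto BC3H-1 cells. At set times it was removed and remaining receptors were measured with saturating [125I]-α-bungarotoxin. The log of specific binding relative to time zero was plotted against time. Rates came from nonlinear regression, double-exponential where applicable, from at least two independent experiments.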

[10] = tested on: BC3H-1; assay: Irreversible inhibition rate of [1251]alpha-bungarotoxin binding to Nicotinic acetylcholine receptor (neuronal and muscle) by bipinnatin-A(A4) on intact BC3H-1 cell lines; assay type: cell-based; how it was run: as §3
[11] = Amount acetic acid produced by the compound; assay type: ADME

| Structure (SMILES) | Activity [1] [h⁻¹] | Ksolv [2] [h⁻¹] | T1/2 [3] [h] | half-life [3] [h] | Activity [4] [M⁻¹] | Activity [5] [h⁻¹] | half-life [6] [h] | inhibition [7] [%] | inhibition [8] [%] | inhibition [9] [min⁻¹] | inhibition [10] [min⁻¹] | Acid hydrolysis [11] [mol/mol] |
| --- | --- | --- | --- | --- | --- | --- | --- | --- | --- | --- | --- | --- |
| CC(=O)OC1C2=C(C)C=C(O2)[C@@H]2O[C@@]2(C)CC2OC(=O)[C@@]3(O[C@H]23)C(OC(C)=O)C[C@@H]1C1(C)CO1 (some centres not stated) | 0.589 | 0.596 | 1.24 | 1.17 | – | – | – | – | – | – | – | – |
| C=C(C)[C@@H]1CC2=C(C=O)C=C(O2)[C@@H]2O[C@@]2(C)C[C@H]2OC(=O)[C@@]3(O[C@H]23)[C@@H](OC(C)=O)C1 [LOPHOTOXIN] | – | 0.017 | – | 40 | 0.17 | – | – | – | – | – | – | – |
| C=C(C(=O)OC)[C@H]1CC(OC(C)=O)[C@@]23O[C@@H]2C(C[C@]2(C)O[C@H]2C2=CC(C)=C(O2)C1OC(C)=O)OC3=O (some centres not stated) | 0.67 | 0.638 | 1.04 | 1.08 | – | 0.399 | 1.74 | 41.5 | 57.5 | 0.29 | 0.033 | – |
| CC(=O)OCC[N+](C)(C)C [ACETYLCHOLINE] | – | – | – | – | – | – | – | – | – | – | – | 0.22 |
| C=C(C=O)[C@H]1CC(OC(C)=O)[C@@]23O[C@@H]2C(C[C@]2(C)O[C@H]2C2=CC(C)=C(O2)C1OC(C)=O)OC3=O (some centres not stated) | 0.735 | 0.719 | 0.97 | 0.97 | – | – | – | – | – | – | – | – |
